Most compounds without a hit are left out; they make up all but 3% or so of the library.
Pemphigus Ab inh: inhibitors of pemphigus antibody binding to human desmoglein-3; P32926; DSG3-coupled beads, scFv-anti-DSG3-GFP binding, flow cytometry; hits give low values; hit rate 0.48% among 310,000; binding (percent of control), % at 10 µM;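 active means binding more than 3 SD below its plate's average and above zero; inconclusive means below that plate limit but binding exactly zero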;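 further: hits lower antibody fragment binding to DSG3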
SENP1 inh: blocks the human SENP1 SUMO protease catalytic domain. Q9P0U3. recombinant SENP1 catalytic domain, CyPet-SUMO1-YPet FRET cleavage. inhibition, % at 10 µM. hit rate 0.21% among 360,000. AID 624204;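 active means inhibition at least 30% at 10 µM, raw YFP signal under a set limit, fluorescence ratio 0.5 to 1.5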;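 further: 0% = enzyme with DMSO and 100% = no enzyme wells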
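Assay system: hSENP1 catalytic domain, recombinant. Amount: SENP1 enzyme, 20 pM final. Schedule: 50 min reaction, RT, dark. Technique: FRET, CFP and YFP emission. Control set: no-enzyme wells low, DMSO-plus-enzyme wells high control.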
HNF4A DNA FP: change in binding of human HNF4 alpha to DNA; P41235; AID 1224865; hit rate 0.3% among 360,000; activity change, % at 10 µM; HNF4a-FITC DNA binding, fluorescence polarization, 1 h; in the data active means activity change above about 30%, passing the limit was not always enough
Target sequence (P41235 whole entry, looked up): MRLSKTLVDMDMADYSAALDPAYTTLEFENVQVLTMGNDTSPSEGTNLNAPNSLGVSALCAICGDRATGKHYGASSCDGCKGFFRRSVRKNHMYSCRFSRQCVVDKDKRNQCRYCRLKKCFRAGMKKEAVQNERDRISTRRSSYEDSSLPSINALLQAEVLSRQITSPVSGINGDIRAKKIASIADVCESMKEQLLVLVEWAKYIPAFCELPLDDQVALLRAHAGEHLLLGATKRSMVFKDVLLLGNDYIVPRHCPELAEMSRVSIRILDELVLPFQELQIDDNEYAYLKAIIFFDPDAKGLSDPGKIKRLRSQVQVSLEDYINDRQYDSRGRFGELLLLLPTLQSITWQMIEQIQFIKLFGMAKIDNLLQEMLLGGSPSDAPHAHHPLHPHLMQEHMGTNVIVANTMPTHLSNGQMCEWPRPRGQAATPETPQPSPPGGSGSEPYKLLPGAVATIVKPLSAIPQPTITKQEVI
Cardio protect: myocardial damage modulation in H9c2 cells; H9c2 cardiomyocytes, H2O2 injury protection, ATPLite, 2 h; protection from H2O2 cell death, % at 20 µM; hit rate 0.63% among 360,000; AID 588492;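 active means compounds giving at least 50% protection of heart cells from peroxide-induced death in the single-dose screen, raw or plate-pattern-corrected value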;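 further: 0% = DMSO wells with peroxide and 100% = DMSO wells without peroxide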
Exocytosis inh: lytic granule exocytosis inhibition. TALL-104 LAMP-1 surface exposure, flow cytometry; cells stimulated with thapsigargin and PMA. inhibition, % at 10 µM. hit rate 0.66% among 360,000. AID 651702;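 active means inhibition above about 55%, limit read from the data; inconclusive means no clear call, values can overlap the other calls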
Myeloid diff MLP: myeloid differentiation induction; ER-HoxA9 myeloid progenitors, lysozyme-GFP differentiation, flow cytometry; hit rate 1% among 360,000; AID 624256; calls only at 10 µM;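 active means normalized GFP-positive differentiation at or above the plate's own cutoff, the solvent-only control mean plus 3 SD; inconclusive means no clear call, values can overlap the other calls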;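 further: cells exposed to compound for four days before flow analysis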
An asterisk follows results filed as active; i = inactive; ? = inconclusive; . = no result shown; + = active, no number.

SMILES | Pemphigus Ab inh | SENP1 inh | HNF4A DNA FP | Cardio protect | Exocytosis inh | Myeloid diff MLP
CCOC(=O)c1cc([N+](=O)[O-])sc1NC(=O)c1ccc(S(=O)(=O)N2CC3(C)CC2CC(C)(C)C3)cc1 (centres undefined) | 92 | 8 | 14 | -14 | -5 | +
COc1cc(C(C)=O)ccc1OCC(O)CN1CCN(c2c(C)cccc2C)CC1 (centres undefined) | 95 | 0 | 45* | -3 | -2 | i
O=c1c2sccc2n(Cc2cc(=O)n3ccccc3n2)c(=O)n1-c1ccccc1 | 93 | 1 | 1 | 18 | 2 | i
S=C(NCc1ccncc1)Nc1ccccc1 | 88 | -1 | 2 | 2 | 0 | i
Cc1ccc(NC(=S)N2CCN(S(=O)(=O)c3ccccc3)CC2)cc1C | 110 | 5 | -3 | 1 | -2 | i
O=Cc1cn(CC(=O)N2CCCCCC2)c2ccccc12 | 95 | 0 | 5 | -2 | -3 | i
O=C(/C=C/c1ccccc1Cl)c1ccccc(=O)c1O | 99 | -47 | -4 | 70* | 1 | i
COc1ccc(-c2csc(NC(=O)CCCc3nc4ccccc4c(=O)[nH]3)n2)cc1OC | 96 | 1 | 4 | 91* | -7 | i
O=C(Nc1ccccc1)Nc1sccc1-c1nc2ccccc2s1 | 95 | -82 | 7 | 1 | 1 | i
O=C(N/N=C/c1cn(-c2ccccc2)nc1-c1ccc(F)cc1)c1ccc(Br)o1 | 106 | -1 | -8 | -10 | -3 | i
CC(=O)Nc1ccc2cc3ccc(NC(C)=O)cc3nc2c1 | 118 | -27 | -36 | 3 | 1 | +
COc1ccc(-c2csc(NC(=O)CCn3cnc4ccccc4c3=O)n2)cc1OC | 103 | 0 | 2 | 58* | 0 | i
O=C(Nc1ccc(Cl)c([N+](=O)[O-])c1)c1ccco1 | 118 | 2 | 3 | -1 | -2 | i
CCC(C)N1C(=O)S/C(=C/c2ccc3c(c2)n(C)c(=O)n3C)C1=O (centres undefined) | 133 | -10 | 5 | 57* | 4 | i
Cn1c(C(=O)NN)cc2cc(OCc3ccccc3)ccc21 | 100 | -2 | 4 | 13 | 2 | +
CC(=O)N1c2ccccc2N(Cc2ccc(C)cc2C)C(=O)C1(C)C | 105 | 0 | 2 | 7 | -2 | +
Cc1ccn(CC(=O)N/N=C/c2cc([N+](=O)[O-])ccc2O)n1 | 122 | 7 | 0 | 67* | 0 | i
COc1ccc(C(=O)N2CCOC2CNC(=O)C(=O)NCCc2ccc(OC)c(OC)c2)cc1 (centres undefined) | 90 | 0 | 0 | 2 | -2 | i
Cn1sc2ccccc2c1=O | . | 0 | 0 | -29 | 19 | ?
CN(Cc1ccccc1)C(=O)CCS(=O)(=O)c1ccc2c(c1)oc(=O)n2C | . | 1 | -4 | 9 | 4 | i
CC1CCN(C(=O)CN2C(=O)NC3(CCC(C)CC3)C2=O)CC1 (centres undefined) | 97 | -1 | 2 | 5 | 0 | i
O=C(CN1C(=O)c2ccccc2C1=O)N1CCN=C1c1ccccc1 | 113 | -8 | 2 | 2 | 2 | i
COc1ccc(C(c2nnnn2-c2ccc(OC)cc2)N2CCN(C/C=C/c3ccccc3)CC2)cc1 (centres undefined) | . | -2 | 4 | 0 | 19 | i
Cc1ccc(S(=O)(=O)NCC(=O)OCC(=O)c2cccs2)cc1 | 43* | -1 | 0 | -5 | 1 | i
CC(C)C[C@H](NC(=O)c1[nH]cnc1C(=O)Nc1ccccc1)C(=O)OC(C)(C)C | 103 | 0 | -2 | 14 | -2 | i
SMILES | Pemphigus Ab inh | SENP1 inh | HNF4A DNA FP | Cardio protect | Exocytosis inh | Myeloid diff MLP
CCOc1ccc(Nc2nc(N)nc(CCl)n2)cc1 | 108 | 2 | -3 | -7 | 60* | i
CCn1c(SCC(=O)N/N=C/c2ccccc2OCC(=O)O)nnc1-c1ccc(C)cc1 | 110 | 4 | -3 | 6 | 8 | i
COc1ccc(Br)cc1C(=O)Nc1cccc(NC(=O)c2ccco2)c1 | 100 | -1 | 2 | 64* | 4 | i
COc1ccccc1CNC(=O)C1CCCN1S(=O)(=O)c1ccc2c(c1)C(C)(C)C(=O)N2C (centres undefined) | . | -3 | 1 | 5 | 1 | i
CC(OC(=O)Cc1n[nH]c(=O)c2ccccc12)C(=O)Nc1ccc(F)cc1 (centres undefined) | 100 | 1 | 4 | 59* | 0 | i
COc1ccccc1NC(=S)N(Cc1ccco1)Cc1cc2ccc(C)c(C)c2[nH]c1=O | 96 | -4 | 2 | 2 | 2 | ?

Compound activity from PubChem.
